Legend:
[1] = biological target: Human immunodeficiency virus type 1 integrase (Human immunodeficiency virus 1, UniProt Q7ZJM1); experiment: Inhibition of HIV1 integrase strand transfer activity
[2] = Clearance in Sprague-Dawley rat at 1 mg/kg, iv after 4 hrs; type: ADME, organism-based; conditions: in vivo
Summary of the method: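 Male Sprague-Dawley rats given 1 mpk IV in PEG400/ethanol (90:10); blood sampled at 5 and 30 min and 1, 2 and 4 h post-dose; clearance from plasma profile.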

Sequence of Human immunodeficiency virus type 1 integrase (Q7ZJM1 whole entry): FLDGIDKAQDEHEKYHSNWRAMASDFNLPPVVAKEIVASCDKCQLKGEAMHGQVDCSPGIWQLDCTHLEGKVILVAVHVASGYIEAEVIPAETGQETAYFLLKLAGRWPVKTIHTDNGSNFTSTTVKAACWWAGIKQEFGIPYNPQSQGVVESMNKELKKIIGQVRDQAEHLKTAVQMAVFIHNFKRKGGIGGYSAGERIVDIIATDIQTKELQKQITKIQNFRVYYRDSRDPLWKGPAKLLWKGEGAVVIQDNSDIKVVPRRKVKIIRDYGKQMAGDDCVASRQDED

SMILES	IC50 [1] [nM]	clearance [2] [mL/min/kg]
CC1(C)OCCn2c1nc(C(=O)NCc1ccc(F)c(Cl)c1)c(O)c2=O	3	–
Cc1cc(CNC(=O)c2nc3n(c(=O)c2O)CCOC3(C)C)ccc1F	3	11

— ChEMBL document CHEMBL4118197, “The discovery and preclinical evaluation of BMS-707035, a potent HIV-1 integrase strand transfer inhibitor” (Bioorg Med Chem Lett, 2018)
